Only some compounds are listed: those with a hit (about 2.7% of all), similar ones and a draw of the others.
OXTR ag = agonists of human oxytocin receptor. P30559. CHO-OTR cells, Fluo-8 calcium fluorescence; normalized: DMSO 0%, oxytocin 100%. activation, % at 3 µM. 0.32% of 320,000 active. AID 2435;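 active means activation above the mean of all tested compounds plus 3 SD, cutoff set per screening run, cut at about 20% in these data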;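 further: peak over basal fluorescence ratio from a 100 s FLIPR kinetic read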
OXTR potentiator = human OXTR potentiation. P30559. CHO-OTR cells, Fluo-8 calcium fluorescence, potentiator mode; 0% = oxytocin EC15, 100% = EC100. activation, % at 3 µM. 0.061% of 320,000 active;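 active means activation above that plate's cutoff, the mean activation of tested compounds plus 3 SD, cut at about 6.6% in these data, passing the limit was not always enough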
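Measured by – Fluo-8 calcium dye fluorescence · Test system – human OTR in CHO cells · Dosing – one concentration, 3.0 µM compound · Controls – EC15 oxytocin alone as 0%, 75 nM oxytocin as 100% · Evaluation – normalized max/min fluorescence ratio, % activation · Timing – 6 min pre-incubation, 100 s read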
OX1R antag-1 = OX1R (human) antagonism; O43613; AID 485270; 1.8% of 330,000 active; OX1R-expressing cells, FRET antagonist read-out; inhibition, % at 6.6 µM; in the data active means inhibition mostly above about 38%, no sharp cut-off; inactive means mostly below about 40%
Target sequence (O43613 whole entry, looked up): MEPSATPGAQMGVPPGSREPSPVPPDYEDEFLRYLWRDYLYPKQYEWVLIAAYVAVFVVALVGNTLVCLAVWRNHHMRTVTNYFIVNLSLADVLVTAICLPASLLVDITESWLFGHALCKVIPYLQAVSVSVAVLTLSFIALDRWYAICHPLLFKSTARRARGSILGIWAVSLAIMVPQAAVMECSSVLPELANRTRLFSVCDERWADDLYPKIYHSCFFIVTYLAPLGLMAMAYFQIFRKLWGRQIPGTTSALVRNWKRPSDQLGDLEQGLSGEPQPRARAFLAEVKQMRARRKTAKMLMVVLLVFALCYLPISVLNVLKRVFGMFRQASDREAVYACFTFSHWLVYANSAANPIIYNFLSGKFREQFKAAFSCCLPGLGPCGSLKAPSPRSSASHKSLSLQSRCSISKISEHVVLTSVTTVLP
CHO parental Ca = counter-screen for OX1R antagonists: effect in parental CHO cells | parental CHO-K1, ATP-induced calcium, Fluo-8 fluorescence | inhibition, % at 5.6 µM | 0.63% of 330,000 active;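 active means inhibition above that plate's mean sample inhibition plus 3 SD, cut at about 26% in these data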
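material = parental CHO cells | also added = ATP as calcium-mobilizing challenge | dosing = single point at 5.6 µM | detection = intracellular calcium via Fluo-8 no-wash fluorescent dye | read-out = % inhibition | benchmarks = low control ATP plus DMSO, high control DMSO only | repeats = one well per compound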
V1R ag counter = activates human V1a receptor in oxytocin agonist counter-screen; CHO-V1R cells, Fluo-8 calcium fluorescence, agonist mode; 0% DMSO, 100% 3 nM vasopressin; activation, % at 3 µM; 0.25% of 320,000 active;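 active means activation above the mean activation of all tested compounds plus 3 SD, per screening run, cut at about 20% in these data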;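 further: signal is peak over basal fluorescence ratio across a 100 second FLIPR read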
OX1R antag-2 = blocks the human orexin 1 receptor; inhibition, % at 5 µM; CHO/OX1R cells, Fluo-8 calcium fluorescence, orexin A; 0.43% of 330,000 active;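 active means inhibition above its plate's threshold, mean inhibition of all tested compounds on the plate plus 3 SD, cut at about 37% in these data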
A number is an active result; n = inactive; x = not tested or not shown; + = active, no number.

SMILES	OXTR ag	OXTR potentiator	OX1R antag-1	CHO parental Ca	V1R ag counter	OX1R antag-2
OC(CNCCc1ccc(C(F)(F)F)cc1)COC(c1ccccc1)c1ccccc1 (stereo unspecified)	27	n	n	89	35	49
CC(C)CC1(C)NC(=O)N(CC(=O)Nc2ccccc2Br)C1=O (stereo unspecified)	n	n	n	n	n	n
Cc1ccc(-c2noc(CN(C(=O)Cc3ccccc3)C(C)C)n2)cc1	n	n	52	n	n	n
Cc1cccc(C(=O)OCC(=O)N(CC(C)C)c2c(N)n(Cc3ccccc3)c(=O)[nH]c2=O)c1O	n	n	n	n	n	n
CCOC(=O)c1c(C#N)cnn1-c1ccc(C)cc1	n	n	n	n	n	n
O=C1C(SCCO)=C(SCCO)C(=O)c2ccccc21	n	n	67.5	47.8	n	47.5
COc1ccc(/C=C/c2cc[n+](C(=O)Cc3ccccc3)cc2)cc1	n	n	72.7	n	n	n
Nc1cc(C(=O)N/N=C/c2cccc([N+](=O)[O-])c2)n[nH]c1=O	n	n	51.7	n	n	n
O=C(CNS(=O)(=O)c1ccc([N+](=O)[O-])cc1)N/N=C/c1ccc(O)cc1O	n	n	n	n	n	n
O=C(OCC(=O)c1c[nH]c2ccccc12)c1ccc([N+](=O)[O-])s1	n	n	51	n	n	n
Fc1cccc(Cl)c1/C=N/Nc1ccccn1	n	n	n	n	n	n
CCCN(CC(=O)Nc1ccccc1OC)C(=O)c1ccncc1	n	n	n	n	n	n
CCCCCn1c(=NC(=O)c2ccco2)c(C(=O)OCC)cc2c(=O)n3ccccc3nc21	n	n	51.2	n	n	n
C=CCn1c(Cc2ccccc2)nc2c(cnn2-c2ccccc2)c1=O	n	n	n	38.8	n	n
Nc1ccc(O)c([N+](=O)[O-])c1	n	n	49	n	n	n
COc1cccc(CNCCO)c1OCc1ccccc1Cl	n	n	n	n	n	n
Cc1cnc(N2C(=O)c3ccc([N+](=O)[O-])cc3C2=O)s1	n	n	n	n	n	n
O=[N+]([O-])c1ccc(C[n+]2ccccc2)cc1	n	n	n	n	n	n
CC(Oc1ccccc1C(N)=O)C(=O)Nc1ccc(S(=O)(=O)N2CCCC2)cc1 (stereo unspecified)	n	n	n	n	n	n
COc1ccccc1N1CCN(C(=O)C(C)CS(=O)(=O)c2ccc3c(c2)NC(=O)CS3)CC1 (stereo unspecified)	n	n	n	n	n	n
NC(=O)c1c(NC(=O)c2ccccc2C(=O)O)sc2c1CCCC2	n	n	n	n	n	n
O=C(CSc1ccc([N+](=O)[O-])cc1)Nc1cccc(S(=O)(=O)Nc2ccccc2F)c1	n	n	n	46.4	n	n
O=C(Cc1ccc(Br)cc1)N1CCN(C(=O)c2ccco2)CC1	n	n	n	n	n	n
Cc1onc(-c2ccccc2)c1C(=O)NC(=S)NNC(=O)c1cc(-c2ccc(F)cc2)n[nH]1	n	n	n	n	n	n
COc1ccc(NS(=O)(=O)c2ccc(Cl)c(C(=O)O)c2)cc1S(=O)(=O)N1CCCCC1	n	n	n	43	n	n
SMILES	OXTR ag	OXTR potentiator	OX1R antag-1	CHO parental Ca	V1R ag counter	OX1R antag-2
COC(=O)C1=C(C)NC(C)=C(C(=O)OC)C1c1ccc2ccccc2n1	n	n	n	n	n	n
O=[N+]([O-])c1ccc(S(=O)(=O)c2ccccc2)nc1	n	n	59	n	n	n
COc1ccccc1CCNC(=O)Cn1ccc2cc(S(=O)(=O)N3CCCC3)ccc21	n	n	55	n	n	n
CNc1nc(SC)n(C)c(=O)c1N=O	n	n	48.4	n	n	n
Cc1ccc(NCC(=O)N/N=C\c2ccc([N+](=O)[O-])o2)cc1	n	n	n	n	n	n
CCn1c(SCC(=O)Nc2ccc3c(c2)OCCO3)nnc1-c1c[nH]c2ccccc12	n	n	38	n	n	n
NN1C(=O)c2cccc3c(C(=O)O)ccc(c23)C1=O	n	n	57.8	n	n	n
Nc1scc2c(C(=O)N/N=C/c3ccc(Cl)cc3)nn(-c3ccccc3)c(=O)c12	n	n	46.7	n	n	n
CCOc1ccccc1NC(=O)CSc1nc2cccnc2n1C	n	n	53	n	n	n
CNC(C)C#Cc1ccc2oc3cccc(OC)c3c(=O)c2c1 (stereo unspecified)	n	n	48	n	n	n
COc1cccc(OC)c1C(=O)Nc1cc(Cl)ccc1N1CCOCC1	n	n	52.9	n	n	n
C[C@H](NC(=O)C1(c2ccccc2)CCN(C(=O)OC(C)(C)C)CC1)C(=O)N[C@@H](C(=O)O)c1ccccc1	n	n	n	n	n	n
O=C(NCc1cccc(Cl)c1)C1CCCN(c2ncnc3c2nc2n3CCCCC2)C1 (stereo unspecified)	n	n	n	n	n	n
O=C(CCCSc1ccc(Cl)cc1)Nc1cc(S(=O)(=O)N2CCOCC2)ccc1O	n	n	n	n	n	n
O=C(Nc1ccc(Cl)c(S(=O)(=O)N2CCOCC2)c1)[C@@H]1CCCN1C(=O)c1cccs1	n	n	n	n	n	n
COC(=O)[C@]1(C)N[C@H](CN(C)C(=O)C2CCCCC2)[C@@H]2C(=O)N(C)C(=O)[C@@H]21	n	n	n	n	n	n
CN1/C(=C\C=C2/SC(=S)NC2=O)C(C)(C)c2ccccc21	123	n	n	95	100	99
CCOc1ccccc1C(=O)NCC(=O)OCC(=O)N1CCCC1	n	n	n	n	n	n
CCOC(=O)N1CCN(C(=O)C2CCN(C(=O)c3ccc([N+](=O)[O-])cc3)CC2)CC1	n	n	55	n	n	n
N/C(=N\c1nc2ccccc2o1)NC(=O)c1ccccc1	n	n	n	n	n	n
CCn1c(CSc2nc3ccccc3s2)nc2ccccc21	n	n	100	55	n	79
Cc1ccc(S(=O)(=O)CCc2nnc(N)s2)cc1C	n	n	n	38	n	n
CCOC(=O)NNc1ccc2nonc2c1[N+](=O)[O-]	n	n	35	n	n	n
Cc1ccc(C(=O)Nc2ccc(C(=O)N/N=C/c3ccccn3)cc2)cc1	n	n	n	35	n	n
COc1cccc(/C=N/Nc2nnc(C)n2N)c1OCc1ccccc1Cl	n	n	67	n	n	n
Cc1ccn2c(=O)c(C(=O)NC3CCCCC3C)c(O)nc2c1 (stereo unspecified)	n	n	n	n	n	n

Source: PubChem BioAssay (The Scripps Research Institute Molecular Screening Center)
